Results published in ChEMBL document CHEMBL1153051, “Peperomins as anti-inflammatory agents that inhibit the NF-kappaB signaling pathway” (Bioorg Med Chem Lett, 2009).
Activity calls are given as the source filed them. No cut-off for these calls is given here.

How the values were obtained:
[1] = biological target: T1, Inhibitor of nuclear factor kappa-B kinase subunit beta (Homo sapiens) (UniProt O14920); assay: Inhibition of human FLAG-tagged IKK-beta expressed in HEK293 cells at 50 uM by Western blot analysis in presence of ATP; type: cell-based
T1 sequence (whole entry): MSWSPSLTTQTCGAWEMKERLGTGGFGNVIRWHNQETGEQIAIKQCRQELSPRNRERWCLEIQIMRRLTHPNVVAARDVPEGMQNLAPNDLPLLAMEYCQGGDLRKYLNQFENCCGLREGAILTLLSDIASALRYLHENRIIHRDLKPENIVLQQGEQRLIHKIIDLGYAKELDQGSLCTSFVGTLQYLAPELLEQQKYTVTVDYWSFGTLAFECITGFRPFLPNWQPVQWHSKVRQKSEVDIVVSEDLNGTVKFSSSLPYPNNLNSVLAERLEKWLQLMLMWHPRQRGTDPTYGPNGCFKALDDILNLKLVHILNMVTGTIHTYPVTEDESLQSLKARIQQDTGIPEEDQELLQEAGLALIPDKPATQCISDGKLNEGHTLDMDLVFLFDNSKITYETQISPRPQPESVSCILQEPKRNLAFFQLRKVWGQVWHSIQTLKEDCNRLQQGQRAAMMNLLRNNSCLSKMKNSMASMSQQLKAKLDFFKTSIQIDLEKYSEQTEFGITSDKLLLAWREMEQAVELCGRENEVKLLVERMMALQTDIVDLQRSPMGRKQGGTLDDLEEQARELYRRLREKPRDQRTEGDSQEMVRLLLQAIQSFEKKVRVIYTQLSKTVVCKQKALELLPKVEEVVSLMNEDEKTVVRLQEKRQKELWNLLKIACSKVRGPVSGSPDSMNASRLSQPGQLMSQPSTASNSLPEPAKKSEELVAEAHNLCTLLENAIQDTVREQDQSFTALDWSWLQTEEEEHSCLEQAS
How it was run: (§1)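 FLAG-IKKβ was transiently overexpressed in HEK293 cells for 24 h, then immunoprecipitated with anti-FLAG antibody. Precipitates were incubated with or without compound before the kinase reaction, and the phosphorylated product was read out by Western blot.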

A549 [2] = assay: Antiinflammatory activity in human A549 cells assessed as reduction of TNF-alpha-induced cell surface ICAM1 expression upto 100 uM preincubated for 1 hr before TNFalpha challenge measured after 6 hrs by Western blot analysis; type: functional, cell-based
How it was run: (§2)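 A549 cells pretreated 1 h with peperomins at various concentrations, then TNF-α (2.5 ng/mL) or IL-1 (0.25 ng/mL) added for 6 h with compound still present. Whole-cell lysates were Western blotted for ICAM-1, with β-actin as loading control.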

A549 [3] = assay: Antiinflammatory activity in human A549 cells assessed as reduction of IL1-induced cell surface ICAM1 expression upto 100 uM preincubated for 1 hr before IL1 challenge measured after 6 hrs by Western blot analysis; type: functional, cell-based; how it was run: as §2
A549 [4] = assay: Reduction of IL1-induced COX2 expression in human A549 cells at 100 uM preincubated for 1 hr before IL1 challenge measured after 6 hrs by Western blot analysis; type: functional, cell-based
How it was run: (§3)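 Cox-2 protein was Western blotted in A549 cells, with β-actin as loading control. Cells were pretreated 1 h with compound at various concentrations, then exposed 6 h to TNF-α (2.5 ng/mL) or IL-1 (0.25 ng/mL) in its continued presence.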

A549 [5] = assay: Antiinflammatory activity in human A549 cells assessed as reduction of TNF-alpha-induced increase in cell surface ICAM1 expression upto 100 uM preincubated for 1 hr before TNFalpha challenge measured after 6 hrs by ELISA; type: functional, cell-based
How it was run: (§4)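 Cell ELISA of surface ICAM-1 on A549 cells. Cells were pretreated 1 h across a concentration series, then stimulated 6 h with TNF-α (2.5 ng/mL) or IL-1 (0.25 ng/mL) with compound present. Values are means ± SD of triplicate cultures.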

A549 [6] = assay: Antiinflammatory activity in human A549 cells assessed as reduction of IL1-induced increase in cell surface ICAM1 expression upto 100 uM preincubated for 1 hr before IL1 challenge measured after 6 hrs by ELISA; type: functional, cell-based; how it was run: as §4
A549 [7] = assay: Antiinflammatory activity in human A549 cells assessed as reduction of IL1-induced increase in cell surface ICAM1 expression preincubated for 1 hr before IL1 challenge measured after 6 hrs by ELISA; type: functional, cell-based; how it was run: as §4
MCF7 [8] = assay: Antiinflammatory activity in human MCF7 cells assessed as inhibition of TNF-alpha-induced cell surface ICAM1 expression upto 100 uM preincubated for 1 hr before TNFalpha challenge measured after 6 hrs by ELISA; type: functional, cell-based
MCF7 [9] = assay: Antiinflammatory activity in human MCF7 cells assessed as inhibition of IL1-induced cell surface ICAM1 expression upto 100 uM preincubated for 1 hr before IL1 challenge measured after 6 hrs by ELISA; type: functional, cell-based
MCF7 [10] = assay: Cytotoxicity against human MCF7 cells upto 100 uM after 6 hrs by MTT assay; type: cell-based; conditions: mcf7, 6 h
A549 [11] = assay: Cytotoxicity against human A549 cells upto 100 uM after 6 hrs by MTT assay; type: cell-based; conditions: a549, 6 h
How it was run: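 A549 viability by MTT after 6 h exposure to a range of compound concentrations, no cytokine. Viability given as %, means ± SD of triplicate cultures.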

A549 [12] = assay: Antiinflammatory activity in human A549 cells assessed as substantial decrease in TNF-alpha-induced cell surface ICAM1 expression at > 10 uM preincubated for 1 hr before TNFalpha challenge measured after 6 hrs by Western blot analysis; type: functional, cell-based; how it was run: as §2
A549 [13] = assay: Antiinflammatory activity in human A549 cells assessed as substantial decrease in IL1-induced cell surface ICAM1 expression at > 10 uM preincubated for 1 hr before IL1 challenge measured after 6 hrs by Western blot analysis; type: functional, cell-based; how it was run: as §2
A549 [14] = assay: Antiinflammatory activity in human A549 cells assessed as complete decrease in TNF-alpha-induced cell surface ICAM1 expression at 100 uM preincubated for 1 hr before TNFalpha challenge measured after 6 hrs by Western blot analysis; type: functional, cell-based; how it was run: as §2
A549 [15] = assay: Antiinflammatory activity in human A549 cells assessed as complete decrease in IL1-induced cell surface ICAM1 expression at 100 uM preincubated for 1 hr before IL1 challenge measured after 6 hrs by Western blot analysis; type: functional, cell-based; how it was run: as §2
A549 [16] = assay: Reduction of TNF-alpha-induced COX2 expression in human A549 cells at 100 uM preincubated for 1 hr before TNFalpha challenge measured after 6 hrs by Western blot analysis; type: functional, cell-based; how it was run: as §3
[17] = biological target: T2, Inhibitor of nuclear factor kappa-B kinase subunit alpha (Homo sapiens) (UniProt O15111); assay: Inhibition of N-terminal GST-fused human IkappaBalpha (1 to 54) expressed in Escherichia coli BL21
T2 sequence (whole entry): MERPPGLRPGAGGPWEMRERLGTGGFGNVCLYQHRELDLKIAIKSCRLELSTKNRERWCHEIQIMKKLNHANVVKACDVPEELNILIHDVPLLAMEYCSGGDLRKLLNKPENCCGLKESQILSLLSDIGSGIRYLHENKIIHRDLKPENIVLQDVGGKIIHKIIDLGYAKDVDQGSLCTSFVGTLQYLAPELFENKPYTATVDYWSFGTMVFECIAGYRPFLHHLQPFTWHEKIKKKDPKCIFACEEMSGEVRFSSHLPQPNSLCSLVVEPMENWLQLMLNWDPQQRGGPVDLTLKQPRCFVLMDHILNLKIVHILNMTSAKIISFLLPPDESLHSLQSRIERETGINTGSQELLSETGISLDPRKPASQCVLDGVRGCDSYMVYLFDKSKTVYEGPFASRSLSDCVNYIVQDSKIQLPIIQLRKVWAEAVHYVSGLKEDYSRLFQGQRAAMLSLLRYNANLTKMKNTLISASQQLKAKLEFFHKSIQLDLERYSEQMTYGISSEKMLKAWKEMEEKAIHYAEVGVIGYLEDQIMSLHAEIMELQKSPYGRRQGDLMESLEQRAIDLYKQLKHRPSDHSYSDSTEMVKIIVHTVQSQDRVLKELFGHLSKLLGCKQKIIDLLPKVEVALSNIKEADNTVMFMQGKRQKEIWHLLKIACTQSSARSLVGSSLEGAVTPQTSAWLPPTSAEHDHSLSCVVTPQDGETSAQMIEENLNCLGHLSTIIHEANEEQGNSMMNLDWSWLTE
How it was run: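 IKK complex was immunoprecipitated with anti-IKKα from A549 cells. Cells were pretreated 1 h with compound, then given TNF-α (2.5 ng/mL) for 15 min. Precipitates phosphorylated GST-IκBα(1–54) with or without ATP (10 µM). Phospho-substrate was detected by Western blot with anti-phospho-IκB antibody, with bands quantified relative to IKKα.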

[18] = biological target: T1, Inhibitor of nuclear factor kappa-B kinase subunit beta (Homo sapiens); assay: Inhibition of human FLAG-tagged IKK-beta expressed in HEK293 cells at 0.1 to 100 uM by Western blot analysis in presence of ATP; type: cell-based; how it was run: as §1
A549 [19] = assay: Antiinflammatory activity in human A549 cells assessed as reduction of TNF-alpha-induced increase in cell surface ICAM1 expression preincubated for 1 hr before TNFalpha challenge measured after 6 hrs by ELISA; type: functional, cell-based; how it was run: as §4
[20] = biological target: T3, NF-kappa-B inhibitor alpha (Homo sapiens) (UniProt P25963); assay: Inhibition of IL1-stimulated IkappaBalpha degradation in human A549 cells at 0.1 to 100 uM preincubated for 1 hr before IL1 challenge measured after 10 mins by Western blot analysis; type: cell-based
T3 sequence (whole entry): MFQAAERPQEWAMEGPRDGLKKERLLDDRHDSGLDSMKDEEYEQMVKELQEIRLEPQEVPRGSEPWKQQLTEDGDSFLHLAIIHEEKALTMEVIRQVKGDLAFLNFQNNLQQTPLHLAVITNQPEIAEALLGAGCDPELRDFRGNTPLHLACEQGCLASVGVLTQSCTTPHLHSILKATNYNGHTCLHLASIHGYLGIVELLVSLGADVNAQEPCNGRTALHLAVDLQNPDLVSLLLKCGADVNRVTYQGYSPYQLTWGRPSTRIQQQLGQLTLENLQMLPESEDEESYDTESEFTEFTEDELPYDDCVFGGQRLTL

A549 [21] = assay: Inhibition of TNF-alpha-induced IKKalpha expression in human A549 cells at 100 uM preincubated for 1 hr before TNFalpha challenge measured after 5 to 30 mins by Western blot analysis; type: functional, cell-based
A549 [22] = assay: Inhibition of IL1-induced IKKalpha expression in human A549 cells at 100 uM preincubated for 1 hr before IL1 challenge measured after 5 to 30 mins by Western blot analysis; type: functional, cell-based
A549 [23] = assay: Inhibition of TNF-alpha-induced IKK-beta expression in human A549 cells at 100 uM preincubated for 1 hr before TNFalpha challenge measured after 5 to 30 mins by Western blot analysis; type: functional, cell-based
A549 [24] = assay: Inhibition of IL1-induced IKK-beta expression in human A549 cells at 100 uM preincubated for 1 hr before IL1 challenge measured after 5 to 30 mins by Western blot analysis; type: functional, cell-based
A549 [25] = assay: Selectivity for inhibition of TNF-alpha-induced cell surface ICAM1 expression over inhibition of TNF-alpha-induced COX2 expression in human A549 cells; type: functional
A549 [26] = assay: Selectivity for inhibition of IL1-induced cell surface ICAM1 expression over inhibition of IL1-induced COX2 expression in human A549 cells; type: functional
[27] = biological target: T3, NF-kappa-B inhibitor alpha (Homo sapiens); assay: Inhibition of TNF-alpha-stimulated IkappaBalpha degradation in human A549 cells at 0.1 to 100 uM preincubated for 1 hr before TNFalpha challenge measured after 15 mins by Western blot analysis

inhibition [17]	inhibition [18]	Compound	Activity (A549 [2])	Activity (A549 [3])	Activity (A549 [4])	Activity (A549 [5])	Activity (A549 [6])	Activity (A549 [7])	Activity (MCF7 [8])	Activity (MCF7 [10])	Activity (A549 [11])	Activity (A549 [12])	Activity (A549 [13])	Activity (A549 [14])	Activity (A549 [15])	Activity (A549 [16])	Activity (A549 [19])	further results
		CCCCC/C=C/C=C1/C(=O)C=C[C@@H]1C/C=C\CCCC(=O)O																inhibition [1]: Active
		COc1cc(C(c2cc(OC)c3c(c2)OCO3)[C@@H]2COC(=O)[C@H]2C)cc2c1OCO2	inactive	inactive	inactive	inactive	inactive											
		COc1cc([C@@H](c2cc(OC)c3c(c2)OCO3)[C@@H]2COC(=O)[C@H]2C)cc(OC)c1OC	inactive	inactive	inactive	inactive	inactive											
Active	inactive	C=C1C(=O)OC[C@H]1[C@@H](c1cc(OC)c(OC)c(OC)c1)c1cc(OC)c2c(c1)OCO2 [2,6-DIDEHYDROPEPEROMIN B]						Dose-dependent effect	Active	Non-toxic	Toxic	Active	Active	Active	Active	Active	Dose-dependent effect	inhibition (MCF7 [9]): Active
Active	inactive	C=C1C(=O)OC[C@H]1C(c1cc(OC)c2c(c1)OCO2)c1cc(OC)c2c(c1)OCO2 [PEPEROMIN E]						Dose-dependent effect	Active	Non-toxic	Toxic	Active	Active	Active	Active	Active	Dose-dependent effect	Activity (MCF7 [9]): Active; inhibition [20]: Active; inhibition (A549 [21]): inactive; inhibition (A549 [22]): inactive; Activity (A549 [23]): inactive; inhibition (A549 [24]): inactive; fold change (FC) (A549 [25]): 10; fold change (FC) (A549 [26]): 10; inhibition [27]: Active
